# Measured values as given in ChEMBL document CHEMBL3992522, “Antileishmanial Activity of Pyrazolopyridine Derivatives and Their Potential as an Adjunct Therapy with Miltefosine” (J Med Chem, 2017).
# Activity calls are given as the source filed them. The calls are words filed in the database; no cut-off is given here.
# Columns and labels:
# [1] = Metabolic stability in mouse liver S9 fractions at 1 mM after 60 mins in presence of NADPH by HPLC method; format: ADME; conditions: read-out: Stability
# [2] = Stability in pH 6.5 simulated intestinal fluid at 5 ug/ml after 120 mins by HPLC method
# Summary of the method: (§1)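 Incubated in simulated gastric fluid (pH 1.2) or simulated intestinal fluid (pH 6.5); percentage remaining intact determined after 120 min.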
# Leishmania donovani [3] = experiment: Antileishmanial activity against Leishmania donovani MHOM/IN/80/DD8 amastigote forms harboring luciferase gene infected in mouse J774 cells after 72 hrs by Steady-Glo reagent based luminescence assay; format: functional, cell-based; conditions: MHOM/IN/80/DD8, J774, 72 h
# Leishmania donovani [4] = experiment: Antileishmanial activity against Leishmania donovani amastigote forms infected in Balb/c mouse assessed as inhibition of parasitic burden in liver at 200 mg/kg, ip administered for 5 consecutive days measured on day 7 post last treatment by Giemsa staining based assay relative to control; format: functional
# Leishmania donovani [5] = experiment: Antileishmanial activity against Leishmania donovani MHOM/IN/80/DD8 promastigote forms harboring luciferase gene at 9.59 uM up to 72 hrs by MTT assay relative to control; format: functional; conditions: MHOM/IN/80/DD8, 72 h
# Leishmania donovani [6] = experiment: Antileishmanial activity against Leishmania donovani amastigote forms infected in Balb/c mouse assessed as inhibition of parasitic burden in spleen up to 100 mg/kg, ip administered for 5 consecutive days measured on day 7 post last treatment by Giemsa staining based assay relative to control; format: functional
# Leishmania donovani [7] = experiment: Antileishmanial activity against Leishmania donovani MHOM/IN/80/DD8 amastigote forms harboring luciferase gene infected in mouse J774 cells at 6.25 to 12.5 uM up to 4 days by Steady-Glo reagent based luminescence assay; format: functional, cell-based
# Summary of the method: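 Infected J774 macrophages held at 37 °C with two-fold dilutions from 200 to 6.25 µM. Intracellular amastigote growth followed by luciferase activity in lysed macrophages, expressed as RLU, over time. Three independent experiments.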
# [8] = Selectivity index, ratio of CC50 for mouse J774 cells to IC50 for Leishmania donovani MHOM/IN/80/DD8 amastigote forms infected in mouse J774 cells; format: toxicity, cell-based; conditions: read-out: Ratio CC50/IC50
# Summary of the method: (§2)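 CC50: Vero or J774 cells (1×10^5/well) exposed 72 h to seven two-fold dilutions, 500–7.81 μM; MTT 2 h at 37 °C, formazan in DMSO read at 540 nm. IC50: luciferase-expressing Dd8 amastigotes in J774 macrophages (1:8), 72 h, luminescence, four-parameter Hill fit. SI = CC50/IC50, IC50 mean of three experiments.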
# Leishmania donovani [9] = experiment: Antileishmanial activity against Leishmania donovani MHOM/IN/80/DD8 promastigote forms harboring luciferase gene at 50 uM up to 72 hrs by MTT assay relative to control; format: functional; conditions: MHOM/IN/80/DD8, 72 h
# [10] = Metabolic stability in mouse liver S9 fractions assessed as rate constant for metabolism at 1 mM after 60 mins in presence of NADPH by HPLC method; format: ADME, tissue-based
# Leishmania donovani [11] = experiment: Antileishmanial activity against Leishmania donovani MHOM/IN/80/DD8 amastigote forms harboring luciferase gene infected in mouse J774 cells at 50 uM up to 72 hrs by Giemsa staining based assay relative to control; format: functional; conditions: MHOM/IN/80/DD8, J774, 72 h
# Summary of the method: (§3)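 J774 macrophages in chamber slides infected with Dd8 promastigotes (1:10 cell:parasite in methods; 1:8 in legend) for 24 h, then treated 48 and 72 h. Cells methanol-fixed, stained with 20% Giemsa. Amastigotes per 100 macrophages counted against untreated infected controls.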
# [12] = Cytotoxicity against mouse J774 cells assessed as reduction in cell viability after 72 hrs by MTT assay; format: cell-based
# Summary of the method: (§4)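 Vero and J774 cells seeded at 1×10^5 per well for 24 h, then exposed 72 h to seven two-fold dilutions from 500 to 7.81 μM. MTT solution (5 mg/mL stock) added for 2 h at 37 °C, formazan dissolved in DMSO and read at 540 nm. CC50 derived by the Huber and Koella method.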
# Leishmania donovani [13] = experiment: Antileishmanial activity against Leishmania donovani MHOM/IN/80/DD8 promastigote forms harboring luciferase gene after 72 hrs by Steady-Glo reagent based two fold dilution assay; format: functional; conditions: MHOM/IN/80/DD8, 72 h
# Summary of the method: (§5)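 Promastigotes or J774-resident amastigotes treated 72 h with six two-fold dilutions from 200 µM down to 6.25 µM. Luciferase RLU fitted by four-parameter Hill non-linear regression to derive the […] inhibitory concentration (MIC).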
# [14] = Cytotoxicity against African green monkey Vero cells assessed as cell viability up to 200 uM after 72 hrs by MTT assay relative to control; format: cell-based; conditions: chlorocebus sabaeus, read-out: Activity
# Leishmania donovani [15] = experiment: Antileishmanial activity against Leishmania donovani MHOM/IN/80/DD8 amastigote forms harboring luciferase gene infected in mouse J774 cells at 25 uM after 72 hrs by Steady-Glo reagent based luminescence assay relative to control; format: functional; conditions: MHOM/IN/80/DD8, J774, 72 h, read-out: GI
# Summary of the method: (§6)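 Stationary-phase luciferase-expressing Dd8 promastigotes infected into J774 macrophages (4×10^4/mL seeded, 24 h, 37 °C, 5% CO2) at 1:8 macrophage:parasite for 24 h. Non-internalised parasites washed off. Compounds added at 50 and 25 µM in RPMI/10% FBS for 72 h. Lysis with Steady-Glo luciferin reagent plus PBS, luminescence read. Inhibition relative to untreated infected controls.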
# Leishmania donovani [16] = experiment: Antileishmanial activity against Leishmania donovani MHOM/IN/80/DD8 promastigote forms harboring luciferase gene at 6.25 to 12.5 uM up to 4 days by Steady-Glo reagent based luminescence assay; format: functional
# Summary of the method: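 Log-phase luciferase promastigotes at 1.0×10^6 at 24 °C, pH 7.4, given two-fold dilutions from 200 to 6.25 µM. RLU in lysed cultures measured daily for up to 4 days to plot growth curves. Three independent experiments.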
# [17] = Cytotoxicity against African green monkey Vero cells assessed as reduction in cell viability after 72 hrs by MTT assay; format: cell-based; conditions: chlorocebus sabaeus; summary of the method: as §4
# [18] = Cytotoxicity against mouse J774 cells assessed as cell viability […] after 72 hrs by MTT assay relative to control; format: cell-based; conditions: read-out: Activity; summary of the method: as §4
# Leishmania donovani [19] = experiment: Antileishmanial activity against Leishmania donovani MHOM/IN/80/DD8 amastigote forms harboring luciferase gene infected in mouse J774 cells after 72 hrs by Steady-Glo reagent based two fold dilution assay; format: functional; conditions: MHOM/IN/80/DD8, 72 h; summary of the method: as §5
# Leishmania donovani [20] = experiment: Antileishmanial activity against Leishmania donovani MHOM/IN/80/DD8 promastigote forms harboring luciferase gene at 25 uM after 72 hrs by Steady-Glo reagent based luminescence assay relative to control; format: functional; conditions: MHOM/IN/80/DD8, 72 h, read-out: GI
# Summary of the method: (§7)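 Exponential-phase Dd8-Luc promastigotes at 1×10^6/mL in M199 with 10% FBS, 24 °C, given 50 and 25 µM for 72 h. Vehicle 0.1% DMSO. Steady-Glo added 1:1, luminescence (RLU) read. IC50 from four-parameter Hill regression, derived only where inhibition exceeded 90%. Means of at least three independent experiments.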
# Leishmania donovani [21] = experiment: Antileishmanial activity against Leishmania donovani MHOM/IN/80/DD8 amastigote forms harboring luciferase gene infected in mouse J774 cells at 50 uM after 72 hrs by Steady-Glo reagent based luminescence assay relative to control; format: functional; conditions: MHOM/IN/80/DD8, J774, 72 h, read-out: GI; summary of the method: as §6
# [22] = Stability in pH 1.2 simulated gastric fluid at 5 ug/ml after 120 mins by HPLC method; summary of the method: as §1
# Leishmania donovani [23] = experiment: Antileishmanial activity against Leishmania donovani amastigote forms infected in Balb/c mouse assessed as inhibition of parasitic burden in spleen at 200 mg/kg, ip administered for 5 consecutive days measured on day 7 post last treatment by Giemsa staining based assay relative to control; format: functional
# Liver = experiment: Intrinsic clearance in mouse liver S9 fractions assessed per mg protein at 1 mM in presence of NADPH by HPLC method; format: ADME; conditions: s9, 1000 µM
# [24] = Selectivity index, ratio of CC50 for African green monkey Vero cells to IC50 for Leishmania donovani MHOM/IN/80/DD8 amastigote forms infected in mouse J774 cells; format: toxicity, cell-based; conditions: read-out: Ratio CC50/IC50; summary of the method: as §2
# Leishmania donovani [25] = experiment: Antileishmanial activity against Leishmania donovani MHOM/IN/80/DD8 promastigote forms harboring luciferase gene after 72 hrs by Steady-Glo reagent based luminescence assay; format: functional; conditions: MHOM/IN/80/DD8, 72 h; summary of the method: as §7
# [26] = Half life in mouse liver S9 fractions at 1 mM in presence of NADPH by HPLC method; format: ADME, tissue-based
# Leishmania donovani [27] = experiment: Antileishmanial activity against Leishmania donovani MHOM/IN/80/DD8 promastigote forms harboring luciferase gene at 50 uM after 72 hrs by Steady-Glo reagent based luminescence assay relative to control; format: functional; conditions: MHOM/IN/80/DD8, 72 h, read-out: GI; summary of the method: as §7
# Leishmania donovani [28] = experiment: Antileishmanial activity against Leishmania donovani amastigote forms infected in Balb/c mouse assessed as inhibition of parasitic burden in liver up to 100 mg/kg, ip administered for 5 consecutive days measured on day 7 post last treatment by Giemsa staining based assay relative to control; format: functional
# Leishmania donovani [29] = experiment: Antileishmanial activity against Leishmania donovani MHOM/IN/80/DD8 amastigote forms harboring luciferase gene infected in mouse J774 cells at 7.36 uM up to 72 hrs by Giemsa staining based assay relative to control; format: functional; conditions: MHOM/IN/80/DD8, J774, 72 h; summary of the method: as §3
structure (smiles),measurement,setting,value
COc1ccc(OC)c(C2C3=C(CC(C)(C)CC3=O)Nc3c2c(-c2c[nH]c4ccccc24)nn3-c2ccc(Cl)c(Cl)c2)c1 (stereo not given),"remaining at 1 h, 1000 µM",[1],31%
same,Stability,[2],58%
same,IC50,Leishmania donovani [3],7.36 µM
same,Imax,Leishmania donovani [4],62%
same,inhibition at 9.59 µM,Leishmania donovani [5],> 95%
same,inhibition (INH),Leishmania donovani [6],>50%
same,Activity,Leishmania donovani [7],Active
same,selectivity ratio,[8],65.5
same,inhibition at 50 µM,Leishmania donovani [9],> 95%
same,"k el at 1 h, 1000 µM",[10],0.000283 s⁻¹
same,inhibition at 50 µM,Leishmania donovani [11],> 93%
same,CC50 at 72 h,[12],482 µM
same,MIC,Leishmania donovani [13],50 µM
same,viability at 72 h,[14],> 95%
same,inhibition of growth at 25 µM,Leishmania donovani [15],91.5%
same,Activity,Leishmania donovani [16],Active
same,CC50 at 72 h,[17],498 µM
same,viability at 72 h,[18],> 95%
same,MIC,Leishmania donovani [19],50 µM
same,inhibition of growth at 25 µM,Leishmania donovani [20],85.9%
same,inhibition of growth at 50 µM,Leishmania donovani [21],95.8%
same,Stability,[22],75%
same,Imax,Leishmania donovani [23],68%
same,CLH,Liver,34.65 µL/min
same,selectivity ratio,[24],67.6
same,IC50,Leishmania donovani [25],9.59 µM
same,half-life at 1000 µM,[26],40 min
same,inhibition of growth at 50 µM,Leishmania donovani [27],90.6%
same,inhibition (INH),Leishmania donovani [28],>50%
same,inhibition at 7.36 µM,Leishmania donovani [29],> 93%
